Like-named read-outs stand apart in the source and are kept apart here.
Assays:
[1] = system: αvβ6-positive (DX3puroβ6) tumor; settings: DX3puroβ6 xenograft, 1 hour after injection, n = 3/tracer; data for 1 taken from ref 8; cited from earlier work
[2] = system: αvβ6-positive (DX3puroβ6) tumor; assay: Biodistribution in mice bearing paired αvβ6-positive; format: in vivo, male athymic nude mice; settings: for uptake in the αvβ6-positive tumor: DX3puroβ6 xenograft, 1 hour after injection; for uptake in the αvβ6-positive tumor / level of activity in the urine: n = 3/tracer; for level of activity in the urine: male athymic nude mice
Method in brief: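 Test compounds were 18F-labeled αvβ6-targeting peptides carrying different prosthetic groups. Radioactivity in healthy tissues and in both tumors was measured 1 h after injection and expressed as % ID/g, the percent of injected radioactive dose per gram of tissue. There were 3 mice per tracer.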

Substance: [^18F]FBA-A20FDMV2 [compound 1]
- uptake in the αvβ6-positive tumor [1]: 0.66 ± 0.09 % ID/g

Substance: [^18F]FC5-A20FDMV2 [compound 3]
- uptake in the αvβ6-positive tumor [2]: 1.01±0.09 % ID/g
- levels of radioactivity in the kidneys and the liver ([2]; biodistribution, 1 h p.i., compared with 1 and 2): moderately increased
- level of activity in the urine ([2]; biodistribution, 1 h p.i.): 501 ± 332 % ID/g

Substance: [^18F]FPA-A20FDMV2 [compound 2]
- uptake in the αvβ6-positive tumor [2]: 1.18 ± 0.28 % ID/g
- level of activity in the urine ([2]; biodistribution, 1 h p.i.): 311 ± 133 % ID/g

Source: publication PMC2630402 (Journal of medicinal chemistry, 2008)
